Experimental data from ChEMBL document CHEMBL2390926, “Identification of novel FLT3 kinase inhibitors” (Eur J Med Chem, 2013).
Blank lines part the entries; values can stand above or below the molecule they belong to. Active and inactive are the calls of the source. No cut-off for these calls is given here.

How the values were obtained:
KG-1 = test: Cytotoxicity against human KG1 cells after 24 hrs by plate reader analysis; format: functional, cell-based; conditions: KG-1, 24 h
Procedure, shortened: (§1)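 Cells in RPMI 1640 with 10% FBS at 37 °C and 5% CO2 were seeded at 100,000 cells/ml. They were treated for 24 h at 8 concentrations (50–6400 nM), each in triplicate, with DMSO as negative control. Viable cells were measured by ATP-lite luminescence, and EC50 was taken from dose–response curves.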

MOLM-13 = test: Cytotoxicity against human MOLM13 cells after 24 hrs by plate reader analysis; format: functional, cell-based; conditions: MOLM-13, 24 h; procedure, shortened: as §1
EOL1 = test: Cytotoxicity against human EOL-1 cells after 24 hrs by plate reader analysis; format: functional, cell-based; conditions: EOL1, 24 h; procedure, shortened: as §1
[1] = target: T1, Receptor-type tyrosine-protein kinase FLT3 (Mus musculus) (UniProt Q00342); test: Inhibition of FLT3 phosphorylation in mouse Ba/F3 cells transfected with FLT3-ITD at 50 nM after 90 mins by Western blot analysis; format: cell-based; conditions: BaF3
T1 sequence (whole entry): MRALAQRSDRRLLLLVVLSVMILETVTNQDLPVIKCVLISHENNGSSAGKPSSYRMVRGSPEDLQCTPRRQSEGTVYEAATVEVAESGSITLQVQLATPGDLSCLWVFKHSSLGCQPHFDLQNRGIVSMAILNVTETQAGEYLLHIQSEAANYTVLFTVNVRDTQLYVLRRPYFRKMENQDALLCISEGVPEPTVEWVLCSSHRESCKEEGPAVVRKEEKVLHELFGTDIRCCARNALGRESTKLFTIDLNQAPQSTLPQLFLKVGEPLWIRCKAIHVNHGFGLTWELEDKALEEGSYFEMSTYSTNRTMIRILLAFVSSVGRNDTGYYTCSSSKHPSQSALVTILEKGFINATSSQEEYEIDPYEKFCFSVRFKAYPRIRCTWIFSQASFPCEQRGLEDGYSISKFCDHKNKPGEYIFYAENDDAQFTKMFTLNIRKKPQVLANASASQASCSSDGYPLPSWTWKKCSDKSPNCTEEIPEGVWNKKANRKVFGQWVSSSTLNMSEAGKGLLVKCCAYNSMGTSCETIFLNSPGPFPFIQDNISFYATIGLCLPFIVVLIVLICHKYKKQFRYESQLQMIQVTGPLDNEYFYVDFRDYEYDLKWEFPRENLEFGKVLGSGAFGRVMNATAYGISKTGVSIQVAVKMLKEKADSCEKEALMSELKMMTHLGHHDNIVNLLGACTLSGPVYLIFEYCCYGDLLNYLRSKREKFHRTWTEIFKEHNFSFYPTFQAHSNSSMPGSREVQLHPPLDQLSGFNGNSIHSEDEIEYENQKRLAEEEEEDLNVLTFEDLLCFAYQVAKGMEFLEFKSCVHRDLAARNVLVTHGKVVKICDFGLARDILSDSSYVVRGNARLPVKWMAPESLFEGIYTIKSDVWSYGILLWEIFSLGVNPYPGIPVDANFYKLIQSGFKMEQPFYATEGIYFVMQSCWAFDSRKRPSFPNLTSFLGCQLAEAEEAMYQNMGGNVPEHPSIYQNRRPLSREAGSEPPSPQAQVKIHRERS
Procedure, shortened: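 Ba/F3-FLT3-ITD cells were treated for 90 min with increasing doses. They were lysed in buffer with 1 mM NaVO4 and protease inhibitors, then reduced and run on Bis-Tris 4–12% gels for Western blot. Phospho-FLT3 and phospho-STAT5 were detected, with total FLT3 and STAT5 as loading controls.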

[2] = target: Platelet-derived growth factor receptor alpha (Homo sapiens) (UniProt P16234); test: Inhibition of PDGFRalpha phosphorylation in human EOL-1 cells after 90 mins by Western blot analysis; format: cell-based; conditions: EOL1
Procedure, shortened: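 EOL-1 cells (FIP1L1-PDGFRA, RPMI/10% FBS) treated 90 min with increasing compound doses. Lysed in lysis buffer with 1 mM NaVO4 and protease inhibitors, reduced, and run on Bis-Tris 4–12% gels. Western blot for phospho-PDGFRα and phospho-STAT5, with total PDGFRα and STAT5 as loading controls.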

[3] = target: T2, Ephrin type-A receptor 8 (Homo sapiens) (UniProt P29322); test: Inhibition of EPHA8 (unknown origin) transfected in mouse Ba/F3 cells up to 1 uM; format: cell-based; conditions: BaF3
T2 sequence (whole entry): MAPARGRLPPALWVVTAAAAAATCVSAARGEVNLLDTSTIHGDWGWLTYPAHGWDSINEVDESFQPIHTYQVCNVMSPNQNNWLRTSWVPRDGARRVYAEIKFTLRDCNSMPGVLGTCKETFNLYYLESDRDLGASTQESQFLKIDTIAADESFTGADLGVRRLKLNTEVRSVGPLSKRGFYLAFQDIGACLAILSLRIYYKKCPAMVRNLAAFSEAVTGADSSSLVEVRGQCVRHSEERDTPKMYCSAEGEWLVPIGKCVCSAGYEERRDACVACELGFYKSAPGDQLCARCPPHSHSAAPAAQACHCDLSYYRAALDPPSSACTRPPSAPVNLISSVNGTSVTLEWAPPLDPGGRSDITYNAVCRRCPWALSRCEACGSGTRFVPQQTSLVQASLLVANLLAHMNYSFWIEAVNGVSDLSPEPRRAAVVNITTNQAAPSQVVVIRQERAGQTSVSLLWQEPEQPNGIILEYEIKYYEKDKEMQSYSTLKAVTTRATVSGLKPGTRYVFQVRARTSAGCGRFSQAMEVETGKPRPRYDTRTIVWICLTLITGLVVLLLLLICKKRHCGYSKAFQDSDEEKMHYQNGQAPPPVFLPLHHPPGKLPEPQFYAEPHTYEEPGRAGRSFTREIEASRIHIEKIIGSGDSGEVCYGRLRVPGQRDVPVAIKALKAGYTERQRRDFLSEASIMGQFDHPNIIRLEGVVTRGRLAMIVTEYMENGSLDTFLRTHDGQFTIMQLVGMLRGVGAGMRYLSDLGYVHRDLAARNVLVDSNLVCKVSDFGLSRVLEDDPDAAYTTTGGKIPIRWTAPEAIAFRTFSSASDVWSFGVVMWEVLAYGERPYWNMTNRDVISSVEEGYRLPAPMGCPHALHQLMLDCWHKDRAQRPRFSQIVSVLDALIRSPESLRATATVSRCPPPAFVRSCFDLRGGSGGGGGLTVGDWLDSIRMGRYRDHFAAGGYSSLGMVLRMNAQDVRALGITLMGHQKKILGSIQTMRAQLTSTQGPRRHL

[4] = target: Ephrin type-A receptor 5 (Homo sapiens) (UniProt P54756); test: Inhibition of EPHA5 (unknown origin) transfected in mouse Ba/F3 cells up to 1 uM; format: cell-based; conditions: BaF3
[5] = target: Tyrosine-protein kinase ABL2 (Homo sapiens) (UniProt P42684); test: Inhibition of ABL2 (unknown origin) transfected in mouse Ba/F3 cells up to 1 uM; format: cell-based; conditions: BaF3
[6] = target: Proto-oncogene tyrosine-protein kinase Src (Homo sapiens) (UniProt P12931); test: Inhibition of SRC (unknown origin) transfected in mouse Ba/F3 cells up to 1 uM; format: cell-based; conditions: BaF3
Procedure, shortened: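 Ba/F3 cells transformed by ROS1 or SRC, dependent on that kinase. Parental Ba/F3 grown with mouse IL-3 served as control. Seeded at 100,000 cells/ml. Eight concentrations (50–6400 nM) run in triplicate with DMSO negative control for 24 h. Viable cells quantified by ATP-lite luminescence, mean ± SEM.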

Chain of Proto-oncogene tyrosine-protein kinase Src (Homo sapiens) (P12931 2-536 limits assumed): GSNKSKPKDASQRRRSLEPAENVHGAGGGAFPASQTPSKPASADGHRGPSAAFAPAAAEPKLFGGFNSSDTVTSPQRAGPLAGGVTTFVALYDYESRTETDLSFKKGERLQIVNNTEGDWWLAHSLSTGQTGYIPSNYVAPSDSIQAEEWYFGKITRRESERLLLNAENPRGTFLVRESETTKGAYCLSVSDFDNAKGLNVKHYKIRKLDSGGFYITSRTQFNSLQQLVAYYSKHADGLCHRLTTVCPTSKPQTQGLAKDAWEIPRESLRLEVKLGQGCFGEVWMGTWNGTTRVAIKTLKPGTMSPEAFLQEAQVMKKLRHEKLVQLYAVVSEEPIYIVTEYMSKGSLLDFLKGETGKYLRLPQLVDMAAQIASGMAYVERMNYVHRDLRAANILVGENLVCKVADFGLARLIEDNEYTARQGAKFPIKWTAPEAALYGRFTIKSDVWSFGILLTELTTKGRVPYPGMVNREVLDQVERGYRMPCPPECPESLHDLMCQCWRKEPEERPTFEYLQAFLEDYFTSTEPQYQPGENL
Chain of Platelet-derived growth factor receptor alpha (Homo sapiens) (P16234 whole entry): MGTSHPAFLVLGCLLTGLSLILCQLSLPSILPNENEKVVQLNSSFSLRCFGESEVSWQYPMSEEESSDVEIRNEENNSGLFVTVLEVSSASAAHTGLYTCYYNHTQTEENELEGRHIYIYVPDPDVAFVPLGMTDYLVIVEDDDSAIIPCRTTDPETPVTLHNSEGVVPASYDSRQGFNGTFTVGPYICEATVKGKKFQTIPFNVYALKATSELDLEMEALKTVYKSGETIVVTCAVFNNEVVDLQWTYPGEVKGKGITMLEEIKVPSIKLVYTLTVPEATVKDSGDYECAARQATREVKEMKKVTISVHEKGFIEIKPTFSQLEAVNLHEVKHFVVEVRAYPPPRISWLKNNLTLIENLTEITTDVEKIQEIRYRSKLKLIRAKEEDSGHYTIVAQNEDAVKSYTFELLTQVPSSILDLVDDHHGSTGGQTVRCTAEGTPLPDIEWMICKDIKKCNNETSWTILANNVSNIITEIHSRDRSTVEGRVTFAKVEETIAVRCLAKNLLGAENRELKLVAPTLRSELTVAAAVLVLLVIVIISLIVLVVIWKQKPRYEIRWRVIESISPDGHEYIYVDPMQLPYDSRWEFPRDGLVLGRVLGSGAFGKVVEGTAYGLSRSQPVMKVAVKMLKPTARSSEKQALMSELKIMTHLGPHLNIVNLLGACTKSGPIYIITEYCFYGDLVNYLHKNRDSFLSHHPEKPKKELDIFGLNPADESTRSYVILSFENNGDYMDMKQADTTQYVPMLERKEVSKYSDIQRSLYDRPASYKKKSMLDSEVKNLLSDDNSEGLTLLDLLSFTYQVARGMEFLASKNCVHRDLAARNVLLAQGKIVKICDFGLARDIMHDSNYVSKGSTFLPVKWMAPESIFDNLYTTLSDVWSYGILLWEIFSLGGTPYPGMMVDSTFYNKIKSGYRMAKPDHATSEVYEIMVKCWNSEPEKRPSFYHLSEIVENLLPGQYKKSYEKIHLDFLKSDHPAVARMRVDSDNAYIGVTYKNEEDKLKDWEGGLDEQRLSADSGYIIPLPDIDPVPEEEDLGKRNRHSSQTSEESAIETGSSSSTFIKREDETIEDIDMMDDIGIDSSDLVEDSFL
Chain of Tyrosine-protein kinase ABL2 (Homo sapiens) (P42684 whole entry): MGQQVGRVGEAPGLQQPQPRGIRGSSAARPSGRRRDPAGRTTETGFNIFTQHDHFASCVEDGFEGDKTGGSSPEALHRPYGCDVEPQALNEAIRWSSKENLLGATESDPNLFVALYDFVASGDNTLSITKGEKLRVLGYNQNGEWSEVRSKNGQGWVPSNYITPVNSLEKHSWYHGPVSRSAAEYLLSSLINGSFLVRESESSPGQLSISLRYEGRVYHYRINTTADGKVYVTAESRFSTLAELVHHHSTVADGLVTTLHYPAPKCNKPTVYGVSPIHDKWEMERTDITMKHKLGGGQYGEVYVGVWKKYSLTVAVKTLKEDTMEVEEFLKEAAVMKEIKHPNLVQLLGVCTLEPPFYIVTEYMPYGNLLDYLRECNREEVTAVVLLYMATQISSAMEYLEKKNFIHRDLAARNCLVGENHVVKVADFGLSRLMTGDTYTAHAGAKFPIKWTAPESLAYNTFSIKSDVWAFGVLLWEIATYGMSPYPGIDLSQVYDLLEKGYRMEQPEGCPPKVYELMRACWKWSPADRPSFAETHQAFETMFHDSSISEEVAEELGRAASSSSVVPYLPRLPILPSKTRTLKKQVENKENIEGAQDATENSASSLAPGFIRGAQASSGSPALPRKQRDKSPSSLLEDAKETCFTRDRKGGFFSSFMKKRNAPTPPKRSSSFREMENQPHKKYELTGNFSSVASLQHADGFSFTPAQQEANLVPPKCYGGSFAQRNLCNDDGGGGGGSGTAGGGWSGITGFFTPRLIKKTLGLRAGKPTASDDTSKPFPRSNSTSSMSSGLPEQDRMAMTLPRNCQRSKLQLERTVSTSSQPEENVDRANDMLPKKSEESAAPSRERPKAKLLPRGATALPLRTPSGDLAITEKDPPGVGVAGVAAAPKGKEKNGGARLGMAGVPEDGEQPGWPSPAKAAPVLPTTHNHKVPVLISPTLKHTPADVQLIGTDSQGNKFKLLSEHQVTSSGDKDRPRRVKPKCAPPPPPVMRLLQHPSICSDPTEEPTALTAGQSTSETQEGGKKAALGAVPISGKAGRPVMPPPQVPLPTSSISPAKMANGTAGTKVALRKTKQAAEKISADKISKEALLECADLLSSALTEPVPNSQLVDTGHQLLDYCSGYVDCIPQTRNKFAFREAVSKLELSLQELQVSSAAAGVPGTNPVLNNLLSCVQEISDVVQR
Chain of Ephrin type-A receptor 5 (Homo sapiens) (P54756 whole entry): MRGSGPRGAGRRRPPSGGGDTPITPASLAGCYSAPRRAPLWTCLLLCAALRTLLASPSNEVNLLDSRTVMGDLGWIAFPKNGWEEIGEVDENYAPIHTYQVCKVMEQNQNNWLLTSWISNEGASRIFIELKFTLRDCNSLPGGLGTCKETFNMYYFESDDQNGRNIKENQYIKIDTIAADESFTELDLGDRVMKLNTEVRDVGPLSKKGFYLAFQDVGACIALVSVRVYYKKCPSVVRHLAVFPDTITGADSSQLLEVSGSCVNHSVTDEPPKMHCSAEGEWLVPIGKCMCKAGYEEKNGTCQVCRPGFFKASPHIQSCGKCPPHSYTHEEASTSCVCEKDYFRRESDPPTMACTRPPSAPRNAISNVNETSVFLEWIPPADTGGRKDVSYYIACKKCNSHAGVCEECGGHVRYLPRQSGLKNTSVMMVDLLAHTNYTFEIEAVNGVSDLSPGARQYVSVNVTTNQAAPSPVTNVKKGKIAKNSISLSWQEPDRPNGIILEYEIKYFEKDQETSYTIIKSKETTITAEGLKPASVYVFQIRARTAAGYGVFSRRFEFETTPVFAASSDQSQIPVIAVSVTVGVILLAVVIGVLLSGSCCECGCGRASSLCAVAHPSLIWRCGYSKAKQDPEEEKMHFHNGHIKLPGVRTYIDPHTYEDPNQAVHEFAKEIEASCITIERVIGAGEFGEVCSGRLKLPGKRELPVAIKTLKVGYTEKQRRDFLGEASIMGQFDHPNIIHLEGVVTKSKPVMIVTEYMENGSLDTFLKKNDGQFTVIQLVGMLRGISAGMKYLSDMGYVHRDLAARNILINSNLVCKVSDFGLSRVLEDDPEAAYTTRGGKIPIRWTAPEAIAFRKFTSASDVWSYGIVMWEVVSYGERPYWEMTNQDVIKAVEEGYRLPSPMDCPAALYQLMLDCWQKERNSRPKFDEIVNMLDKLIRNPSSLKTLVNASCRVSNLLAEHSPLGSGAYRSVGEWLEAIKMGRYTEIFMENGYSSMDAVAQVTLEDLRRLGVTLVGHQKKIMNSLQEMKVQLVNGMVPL

inhibition [1]: Active
SMILES: COc1ccc(C(=O)Nc2cc(-c3ccccc3)[nH]n2)cc1
EC50 (KG-1): 15 µM
EC50 (MOLM-13): 0.292 µM
EC50 (EOL1): 0.07 µM

inhibition [2]: inactive
SMILES: Cc1ccc(-c2cc(NC(=O)c3ccc(F)cc3)[nH]n2)cc1

inhibition [3]: inactive
inhibition [4]: inactive
inhibition [5]: inactive
inhibition [6]: inactive
SMILES: Fc1ccc(-c2n[nH]cc2-c2ccncc2)cc1Cl
